Reference: ChEMBL document CHEMBL2417550, “Inhibition of the Escherichia coli 6-oxopurine phosphoribosyltransferases by nucleoside phosphonates: potential for new antibacterial agents” (J Med Chem, 2013)
pEC50, pIC50, pKi: −log10 of the molar value. ≈ marks a conversion by molar mass, not a printed value. Calls of active or inactive are those of the source. No cut-off for these calls is given here.

Key:
[1] = Selectivity index, ratio of EC50 for human A549 cells to MIC50 for Mycobacterium tuberculosis H37Ra ATCC 25177; format: functional
[2] = Inhibition of Escherichia coli XGPRT expressed in Escherichia coli SPhi606 using guanine as substrate by spectrophotometric analysis
Procedure, shortened: (§1)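 Enzymes (wild-type XGPRT, HPRT, and the XGPRT mutant lacking six flexible-loop residues) were expressed in E. coli SΦ606, purified to homogeneity and stored at −70 °C in 0.1 M Tris-HCl, 10 mM MgCl2, 1 mM DTT, pH 7.4. Ki was determined spectrophotometrically. Fixed base was 60 μM: guanine for XGPRT, hypoxanthine for HPRT. PRib-PP was varied from 14 to 1000 μM, and inhibitor from 0.1 to 140 μM.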

[3] = system: Mycobacterium tuberculosis; assay: Antimycobacterial activity against Mycobacterium tuberculosis H37Ra ATCC 25177 at >= 250 uM after 5 days by resazurin reduction assay; format: functional, organism-based
Procedure, shortened: (§2)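 M. tuberculosis H37Ra grown at 37 °C in 7H9 with OADC, 0.5% glycerol, 0.05% Tween-80 for about 14 days to mid-exponential phase (OD600 0.4−0.8). Diluted to OD600 0.001 (about 2 × 10^4 CFU/ml) in 7H9S with 0.5% DMSO and exposed to serially diluted compounds. Incubated 5 days at 37 °C, then resazurin added. Fluorescence (ex 530/em 580 nm) read 30 h later. Signal normalised to no-inhibitor and no-bacteria controls to give IC50.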

[4] = Inhibition of Escherichia coli recombinant XGPRT mutant expressed in Escherichia coli SPhi606 using guanine as substrate by spectrophotometric analysis; procedure, shortened: as §1
[5] = Inhibition of Escherichia coli HPRT expressed in Escherichia coli SPhi606 using hypoxanthine as substrate by spectrophotometric analysis; procedure, shortened: as §1
[6] = system: Mycobacterium tuberculosis; assay: Antimycobacterial activity against Mycobacterium tuberculosis H37Ra ATCC 25177 after 5 days by resazurin reduction assay; format: functional, organism-based; conditions: H37Ra ATCC 25177, 120 h; procedure, shortened: as §2
A549 = assay: Cytotoxicity against human A549 cells after 4 days by coulter counter analysis; format: cell-based; conditions: A549, 96 h
[7] = Competitive inhibition of Escherichia coli XGPRT expressed in Escherichia coli SPhi606 using guanine as substrate by spectrophotometric analysis in presence of pyrophosphate
Procedure, shortened: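 Ki was determined spectrophotometrically on purified XGPRT expressed in E. coli SΦ606, with guanine fixed at 60 μM. PRib-PP was varied from 14 to 1000 μM, and inhibitor from 0.1 to 140 μM. Pyrophosphate (33 μM) was added to the assay mixture along with the inhibitor.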

[8] = (§3) Non-competitive inhibition of Escherichia coli HPRT expressed in Escherichia coli SPhi606 using hypoxanthine as substrate by spectrophotometric analysis in presence of PRib-PP; procedure, shortened: as §1
Escherichia coli [9] = assay: as §3; procedure, shortened: as §1
Escherichia coli [10] = assay: Competitive inhibition of Escherichia coli XGPRT expressed in Escherichia coli SPhi606 using guanine as substrate by spectrophotometric analysis in presence of PRib-PP; procedure, shortened: as §1
[11] = Binding affinity to Escherichia coli XGPRT

Compound	pKi [2]	pKi [4]	pKi [5]	further results
Nc1nc2c(ncn2CC(COCCP(=O)(O)O)OCCP(=O)(O)O)c(=O)[nH]1 (centres undefined)	6.96	–	–	Selectivity Index [1]: >=17; Activity [3]: inactive
Nc1nc2c(ncn2C(COCP(=O)(O)O)COCP(=O)(O)O)c(=O)[nH]1	5.52	4.80	–	–
O=c1[nH]cnc2c1ncn2CCOCCP(=O)(O)O	5.82	4.34	4.77	–
CCOC(=O)[C@H](Cc1ccccc1)NP(=O)(CCOCC(Cn1cnc2c(=O)[nH]c(N)nc21)OCCP(=O)(N[C@@H](Cc1ccccc1)C(=O)OCC)N[C@@H](Cc1ccccc1)C(=O)OCC)N[C@@H](Cc1ccccc1)C(=O)OCC (some centres undefined)	–	–	–	pIC50 [6]: 5.30; MIC99 [6]: 20 µM (≈ 22.8 µg/mL); pEC50 (A549): 4.00
CCOC(=O)[C@H](Cc1ccccc1)NP(=O)(COCC(COCP(=O)(N[C@@H](Cc1ccccc1)C(=O)OCC)N[C@@H](Cc1ccccc1)C(=O)OCC)Cn1cnc2c(=O)[nH]c(N)nc21)N[C@@H](Cc1ccccc1)C(=O)OCC	–	–	–	pIC50 [6]: 5.30; MIC99 [6]: 20 µM (≈ 22.6 µg/mL); pEC50 (A549): < 3.52
O=C(CP(=O)(O)O)N1CC[C@@H](n2cnc3c(=O)[nH]cnc32)C1	< 3.70	< 3.70	4.46	–
Nc1nc2c(ncn2[C@@H]2CN(C(=O)CP(=O)(O)O)C[C@@H]2O)c(=O)[nH]1	< 3.60	< 3.60	–	–
Nc1nc2c(ncn2CC(O)COCP(=O)(O)O)c(=O)[nH]1 (centres undefined)	–	≤ 5.52	< 3.15	pKi [7]: 6.49; pKi [8]: 4.46
Nc1nc2c(ncn2CC(COCP(=O)(O)O)COCP(=O)(O)O)c(=O)[nH]1	8.00	6.62	–	Selectivity Index [1]: >=17; Activity [3]: inactive
O=c1[nH]cnc2c1ncn2CC(O)COCP(=O)(O)O (centres undefined)	4.80	< 3.70	4.14	inhibition (Escherichia coli [9]): Active
Nc1nc2c(ncn2[C@H]2CCN(C(=O)CP(=O)(O)O)C2)c(=O)[nH]1	6.64	5.52	–	Selectivity Index [1]: >=17; inhibition (Escherichia coli [10]): Active; Activity [3]: inactive
O=c1[nH]cnc2c1ncn2CC(COCP(=O)(O)O)COCP(=O)(O)O	–	–	6.10	Selectivity Index [1]: 4; Activity [3]: inactive
Nc1nc2c(ncn2C(COCP(=O)(O)O)C(O)COCP(=O)(O)O)c(=O)[nH]1 (centres undefined)	4.68	4.85	–	–
CCOC(=O)[C@H](Cc1ccccc1)NP(=O)(COCC(COCP(=O)(N[C@@H](Cc1ccccc1)C(=O)OCC)N[C@@H](Cc1ccccc1)C(=O)OCC)Cn1cnc2c(=O)[nH]cnc21)N[C@@H](Cc1ccccc1)C(=O)OCC	–	–	–	pIC50 [6]: 5.30; MIC99 [6]: 20 µM (≈ 22.3 µg/mL); pEC50 (A549): 4.00
O=c1[nH]cnc2c1ncn2C(COCP(=O)(O)O)COCP(=O)(O)O	4.14	–	–	–
CC(C)(C)C(=O)SCCOP(=O)(CC(=O)N1CC[C@H](n2cnc3c(=O)[nH]c(N)nc32)C1)OCCSC(=O)C(C)(C)C	–	–	–	pIC50 [6]: 5.30; MIC99 [6]: 20 µM (≈ 12.6 µg/mL); pEC50 (A549): < 3.52
Nc1nc2c(ncn2CCOCCP(=O)(O)O)c(=O)[nH]1	6.15	4.96	–	–
Nc1nc2c(ncn2[C@H]2CN(C(=O)CP(=O)(O)O)C[C@H]2O)c(=O)[nH]1	5.66	5.52	–	inhibition (Escherichia coli [10]): Active
Nc1nc2c(ncn2[C@@H]2O[C@H](COP(=O)(O)O)[C@@H](O)[C@H]2O)c(=O)[nH]1	–	3.92	3.28	pKi [11]: 5.35
Nc1nc2c(ncn2[C@@H]2CN(C(=O)CP(=O)(O)O)C[C@H]2OC(=O)CP(=O)(O)O)c(=O)[nH]1	6.40	5.59	–	inhibition (Escherichia coli [10]): Active
